SUMO1 PPI mod = modulators of human SUMO1-mediated protein-protein interactions | P63165 | SUMO1 binding to a labelled peptide, TR-FRET, 1 h | inhibition, % at 20 µM | 360,000 compounds, 0.33% hits; in the data active = inhibition above about 37%
Target sequence (P63165 whole entry, looked up): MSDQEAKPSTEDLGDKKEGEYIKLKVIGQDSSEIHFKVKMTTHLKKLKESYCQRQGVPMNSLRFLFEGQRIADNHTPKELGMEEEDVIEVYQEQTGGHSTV
Scp1 inh = inhibitors of human Scp-1 phosphatase; AID 493091; Q9GZU7; 340,000 compounds, 0.88% hits; inhibition, % at 20 µM; Recombinant Scp1, phosphopeptide, malachite green phosphate absorbance;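 active = inhibition above about 50% at 20 µM, limit read from the data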;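 note: plate controls were DMSO wells with enzyme for no effect and wells lacking enzyme for full effect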
Target sequence (Q9GZU7 76-261 limits assumed): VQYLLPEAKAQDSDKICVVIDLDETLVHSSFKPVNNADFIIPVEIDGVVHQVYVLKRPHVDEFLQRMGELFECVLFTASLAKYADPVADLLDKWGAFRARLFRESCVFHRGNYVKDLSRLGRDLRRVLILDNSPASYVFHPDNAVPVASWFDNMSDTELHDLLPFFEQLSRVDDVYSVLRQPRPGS
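Material – SCP-1 phosphatase catalytic domain, residues 76-261 · Buffer or medium – Acidic Tris acetate buffer with magnesium and detergent · Also added – Phospho 17-mer peptide substrate · Compound – single 20 µM dose, 1% DMSO · Times – 45 min room-temperature reaction, 5 min colour, 30 min stabiliser · Technique – Phosphate-binding colour reagent, absorbance read at 630 nm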
LMPTP block = blocks human LMPTP phosphatase. P24666. recombinant LMPTP-A, OMFP fluorogenic substrate, fluorescence intensity. inhibition, % at 20 µM. 360,000 compounds, 0.22% hits. AID 651560;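 active = compounds that cut the enzyme signal by at least half of the control window in the single-dose screen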;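 note: plate controls were DMSO wells with enzyme plus substrate for no effect and substrate without enzyme for full effect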
Target sequence (P24666 whole entry, looked up): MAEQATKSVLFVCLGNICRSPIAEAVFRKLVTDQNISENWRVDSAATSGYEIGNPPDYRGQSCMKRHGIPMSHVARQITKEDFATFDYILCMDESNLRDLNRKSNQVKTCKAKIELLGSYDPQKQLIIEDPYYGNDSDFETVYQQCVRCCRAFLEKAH
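Test system: LMPTP-A phosphatase enzyme. Amount: LMPTP-A at 0.625 nM final in the reaction. Reagent: OMFP substrate, 400 µM final. Times: 50 min at room temperature. Signal: endpoint fluorescence intensity from OMFP dephosphorylation. Read-out basis: % inhibition. Benchmarks: no-enzyme and uninhibited controls.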
STEP inh = inhibitors of human striatal-enriched phosphatase STEP. 360,000 compounds, 0.25% hits. inhibition, % at 20 µM. recombinant STEP, OMFP fluorogenic substrate, fluorescence. P54829;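 active = inhibition at 20 µM, scaled per plate between control wells, above about 37%, limit read from the data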;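 note: 0% = DMSO with enzyme and substrate and 100% = substrate only without enzyme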
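Assay system: isolated STEP enzyme / Timing: 20 min at room temperature, dark / Doses: 20 µM, 1% DMSO / Technique: fluorescence intensity, excitation 480 nm, emission 540 nm / Reagent: fluorogenic phosphatase substrate OMFP at 25 µM final / Measure: percent inhibition scaled to no-enzyme and uninhibited-enzyme controls, plate-pattern corrected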
DNMT1 block = inhibitors of human DNMT1 | P26358 | DNMT1 molecular beacon, Hinp1I cleavage, fluorescence | inhibition (reported as % activation of signal), % at 10 µM | 360,000 compounds, 0.83% hits | AID 588458; in the data active = inhibition above about 50%
Active calls of the source: *; x = not tested or not shown; ! = a repeat was not active. Rows were chosen to be rich in hits. Some 1.7% of all compounds tested hit in one or more screens of this group.

SMILES	SUMO1 PPI mod	Scp1 inh	LMPTP block	STEP inh	DNMT1 block
CCOC(=O)C1=C(COC(=O)CSc2ccc(C)cc2)NC(=O)NC1C (stereo unspecified)	26.9	-5.7	26.5	5.4	3.1
Cn1c2ccccc2c(=O)c2cc(C#Cc3ccccn3)ccc21	-14.7	58.0*	11.2	4.2	26.0
Cc1cccc(N2CCN(C(=O)CN3C(=O)NC(C)(C4CC4)C3=O)CC2)c1C (stereo unspecified)	44.7*	-0.1	0.6	0.9	46.5
NS(=O)(=O)c1ccc(CNC(=O)COc2ccc3c4c(c(=O)oc3c2)CCCC4)cc1	62.7*	-1.4	-0.2	3.0	-1.5
CCC(=O)C1CCCN(C(=O)c2ccc(OC)c(OC3CCN(C(C)=O)CC3)c2)C1 (stereo unspecified)	42.9*	-6.9	-1.4	-2.5	1.9
O=C(/C=C/c1ccccc1)c1cc(Br)ccc(=O)c1O	19.1	-6.4	18.5	10.7	60.8*
O=C(COc1ccc(Cl)cc1Cl)Nc1ccc(-c2ccc(N3CCOCC3)nn2)cc1	55.5*	3.3	10.8	-0.8	1.6
Cc1cccc(C)c1NC(=O)CN1C(=O)S/C(=C\c2cccn2C)C1=O	-1.8	2.1	0.0	2.0	18.4
CC1(C(=O)NCc2ccc3c(c2)OCO3)CCN1C(=O)CCc1ccc(Cl)cc1Cl (stereo unspecified)	3.6	x	0.2	-1.6	1.3
Brc1ccc(C2=CC(c3cccs3)n3ncnc3N2)cc1 (stereo unspecified)	-23.1	3.4	2.8	-46.2	66.3*
CCn1c(CSc2nc3ccccc3s2)nnc1SCC(=O)c1ccc(O)c(O)c1	12.9	59.2*	49.9	0.9	8.1
CC(=O)Nc1ccc2nc3c(=O)n(C)c(=O)n(C)c3nc2c1	9.2	83.5*	0.6	1.7	-0.6
NS(=O)(=O)c1cccc(NC(=O)COC(=O)CC2Sc3ccccc3NC2=O)c1 (stereo unspecified)	8.4	-5.4	0.1	-4.1	-1.2
CC1CCCC(C)N1CCCNC(=O)C1CCCN(S(=O)(=O)N2CCCCC2)C1 (stereo unspecified)	1.3	x	-1.4	-5.6	0.1
Cc1ccsc1CN(C)CC(=O)Nc1ccccc1C(=O)NC1CC1	0.8	-15.3	-1.5	1.6	4.1
NC(=O)c1c(NC(=O)Cn2nc(C(=O)O)c3ccccc3c2=O)sc2c1CCC2	66.0*	17.1	4.0	0.3	-13.4
O=C(O)/C(=C\c1cccc(F)c1)c1ccc(S(=O)(=O)N2CCCCC2)s1	0.2	40.1	-0.3	0.1	32.6
CCOC(=O)C1=CN2CCC[C@H]2CC1=O	-2.9	-5.9	-0.9	0.5	4.3
CCOC(=O)C1=C(C)N(CCCCCC(=O)O)C(=O)NC1c1cccc([N+](=O)[O-])c1 (stereo unspecified)	-3.8	-5.9	-1.0	1.4	92.2*
COc1ccc2c(c1)[nH]c1c(=O)n(/N=C/c3ccc(OC)c(CN4CCCC4)c3)cnc12	-0.9	-14.0	19.9	5.7	-6.5
Cn1c(=O)c(NCCO)c2c3c(cccc31)C(=O)c1ccccc1-2	-42.9	-7.6	-13.6	-171.3	142.0*
O=C(COC(=O)Cc1c(Cl)cccc1Cl)Nc1ccc2[nH]c(=O)[nH]c2c1	54.5*	1.2	-0.2	3.2	0.2
O=C(Nc1ccc(Cl)cc1)Nc1nnc(-c2ccncc2)s1	8.6	3.3	60.4*	9.8	-16.4
CCOC(=O)c1ccc(NC(=O)C2CCN(S(=O)(=O)CC)CC2)cc1	2.2	-1.1	-2.6	-2.8	21.2
COc1ccc(CC(=O)NCc2ccccc2F)cc1S(=O)(=O)N1CCOCC1	1.2	x	-0.8	-3.1	4.3
SMILES	SUMO1 PPI mod	Scp1 inh	LMPTP block	STEP inh	DNMT1 block
NN1C(=O)/C(=C\c2ccco2)SC1=S	-10.0	0.3	7.0	7.8	51.6*
COc1ccc(C(=O)COC(=O)Cc2n[nH]c(=O)c3ccccc23)c(OC)c1	5.4	-6.2	-0.5	-0.8	2.8
O=C1/C(=C\c2ccco2)SC(=S)N1c1ccc(O)cc1	-10.7	-5.2	-2.3	3.3	-8.5
Nn1c(CSc2nc3ccccc3o2)nnc1CSc1nc2ccccc2o1	0.9	-0.4	1.5	0.8	1.8
N=c1c(C(=O)NCc2ccco2)cc2c(=O)n3ccccc3nc2n1Cc1ccccc1	1.7	7.6	58.9*	3.7	75.5*
CC(=O)N1CCN(C(=O)CCc2cc(C(C)(C)C)c(O)c(C(C)(C)C)c2)CC1	0.1	-2.4	3.1	-0.1	0.1
CC(C)OCCCNC(=O)c1cc(S(=O)(=O)N2CCc3ccccc32)cn1C	7.9	-9.2	-1.6	-1.5	-1.9
CC1CC(C)C[N+](=C2C=C(N3CCCC3)CC(C)(C)C2)C1 (stereo unspecified)	2.4	96.4*	-0.3	0.5	5.0
O=C(COC(=O)c1nc(Cl)ccc1Cl)Nc1ccc2[nH]c(=O)[nH]c2c1	63.5*	-1.1	-0.1	2.5	8.2
O=C(COc1ccccc1)Nc1sc2c(c1C(=O)NCc1cccnc1)CCCC2	-4.4	6.7	51.3*	4.5	29.7
CCCNC(=O)C1(C)CCCN(C(=O)c2cccc(OC(F)(F)F)c2)C1 (stereo unspecified)	0.2	x	-1.5	-2.0	4.8
COc1cc(NC(=O)c2ccc(CNc3c(N4CCOCC4)c(=O)c3=O)cc2)cc(OC)c1	43.3*	-16.1	0.2	1.6	-4.8
COc1ccc(C(=O)c2ccc(OC)c(OC)c2)cc1OC	0.9	-4.8	-2.2	0.3	2.0
Cc1c(C(=O)OCCOC(C)C)[nH]c2c1C(=O)CC(c1ccco1)C2 (stereo unspecified)	14.9	48.7	58.6*	1.1	32.2
O=C(CCC(=O)N1CCN(c2ccc(Cl)c(Cl)c2)CC1)c1ccccc1	8.1	-9.1	5.2	2.5	-2.7
COc1ccccc1C(=O)NC(=Nc1nc2ccccc2o1)NC(=O)c1ccccc1OC	67.0*!	-6.7	1.4	-2.7	0.2
COc1ccc(C(=O)OCC(=O)N2CCCCCC2)cc1S(=O)(=O)N1CCOCC1	1.5	-2.8	-1.0	0.9	0.6
O=C(COC(=O)c1ccc([N+](=O)[O-])s1)NCc1ccc(F)cc1	49.4*	-10.3	-0.3	2.2	27.8
CN(C)CCNC(=O)c1cccc2nc3c(ccc4ccccc43)nc12	-47.2	-0.3	-0.6	5.6	61.0*
CC(C)C(C(=O)O)N1C(=O)/C(=C/C=C/c2ccco2)SC1=S (stereo unspecified)	108.2*	96.8*	77.6*	92.2*	84.5*
Cc1cccc(C(=O)OCC(=O)NCc2ccco2)c1	3.4	24.3	-1.4	1.7	20.4
C=CCn1c(COc2cccc(C)c2)nnc1SCC(=O)c1c(N)n(C)c(=O)n(C)c1=O	5.3	-5.4	-0.6	-0.7	5.1

High-throughput results as filed in PubChem.
